Legend:
[1] = Drug recovery in healthy human feces at 1500 mg, iv infusion for 1 hr as single dose after 48 hrs; assay type: ADME, organism-based; details: read-out: Drug recovery
[2] = Drug metabolism in cynomolgus monkey liver S9 fraction assessed as (S)-3-(3-(aminomethyl)-1-hydroxy-1,3-dihydrobenzo[c][1,2]oxaborol-7-yloxy)propanoicacid formation at 50 to 500 uM after 3 hrs by liquid scintillation counting in presence of NAD+ and ADH inhibitor 4-MP; assay type: ADME, subcellular, Macaca fascicularis; details: s9, 3 h
In short: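 NAD+ (7.5 mM) incubations of [14C]GSK2251052 with 4 mg/ml monkey liver cytosol or liver S9 in pyrophosphate buffer included 4-MP at 0.6 mM final. Incubations ran in triplicate at 37°C. Extracts were counted by LSC and pooled for radio-HPLC.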

[3] = Drug recovery in healthy human feces at 1500 mg, iv infusion for 1 hr as single dose after 192 hrs; assay type: ADME, organism-based; details: faeces, read-out: Drug recovery
[4] = Drug recovery in healthy human feces at 1500 mg, iv infusion for 1 hr as single dose after 24 hrs; assay type: ADME, organism-based; details: read-out: Drug recovery
[5] = test system: Blood; test: Volume of distribution at steady state in healthy human whole blood assessed as radioactivity at 1500 mg, iv infusion for 1 hr as single dose; assay type: ADME, organism-based; details: in vivo
In short: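 Healthy males got a 1500 mg [14C] dose as a 1-h IV infusion. K2EDTA blood was taken at serial times to 336 h. Radioactivity in blood and plasma was measured by LSC; plasma below 870 ng eq/ml was re-measured by accelerator mass spectrometry. Vss = CL × MRT, with CL = dose/AUC(0-∞), from noncompartmental analysis on actual times.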

[6] = Drug recovery in healthy human feces at 1500 mg, iv infusion for 1 hr as single dose after 240 hrs; assay type: ADME, organism-based; details: faeces, read-out: Drug recovery
[7] = Drug recovery in healthy human urine at 1500 mg, iv infusion for 1 hr as single dose after 192 hrs; assay type: ADME, organism-based; details: read-out: Drug recovery
[8] = Drug recovery in healthy human urine at 1500 mg, iv infusion for 1 hr as single dose after 48 hrs; assay type: ADME, organism-based; details: read-out: Drug recovery
[9] = Drug recovery in healthy human urine at 1500 mg, iv infusion for 1 hr as single dose after 240 hrs; assay type: ADME, organism-based; details: read-out: Drug recovery
[10] = test system: Liver microsome; test: Drug metabolism in human liver microsomes assessed as (S)-3-(3-(aminomethyl)-1-hydroxy-1,3-dihydrobenzo[c][1,2]oxaborol-7-yloxy)propanoicacid formation at 50 to 500 uM after 3 hrs by liquid scintillation counting in presence of NADPH regeneration system; assay type: ADME
[11] = Drug recovery in healthy human urine at 1500 mg, iv infusion for 1 hr as single dose after 24 hrs; assay type: ADME, organism-based; details: read-out: Drug recovery
[12] = Total drug recovery in healthy human at 1500 mg, iv infusion for 1 hr as single dose after 48 hrs; assay type: ADME, organism-based; details: in vivo, read-out: Drug recovery
In short: (§1)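 Six healthy adult males, fasted ≥10 h, got one 1500 mg [14C]GSK2251052 dose ([…], 0.56 MBq) as a constant-rate 1-h IV infusion in 0.9% NaCl. Urine was collected at 0–6, 6–12 and 12–24 h, then in 24-h blocks to 336 h; feces in 24-h blocks. Urine was counted directly by LSC; feces were homogenized and combusted in duplicate before LSC. Cumulative recovery is given as mean % of dose.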

[13] = Total drug recovery in healthy human at 1500 mg, iv infusion for 1 hr as single dose after 192 hrs; assay type: ADME, organism-based; details: in vivo, read-out: Drug recovery
[14] = test system: Plasma; test: Clearance in healthy human plasma assessed as radioactivity at 1500 mg, iv infusion for 1 hr as single dose; assay type: ADME, organism-based; details: in vivo
In short: (§2)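 Six fasted healthy men received 1500 mg [14C]GSK2251052 as a 1-h i.v. infusion. Blood and plasma were sampled from predose to 336 h after infusion start. Radioactivity was counted by LSC; plasma below 870 ng eq/ml was reanalysed by accelerator MS, with predose background subtracted. Noncompartmental analysis used actual sampling times, linear-up/log-down trapezoids and CL = dose/AUC(0-∞).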

[15] = test system: Blood; test: AUC (0 to infinity) in healthy human whole blood assessed as radioactivity at 1500 mg, iv infusion for 1 hr as single dose; assay type: ADME, organism-based; set-up: dose 1500 mg, route intravenous, time infinity; details: in vivo; in short: as §2
[16] = test system: Plasma; test: AUC (0 to t) in healthy human plasma assessed as radioactivity at 1500 mg, iv infusion for 1 hr as single dose; assay type: ADME, organism-based; details: in vivo; in short: as §2
[17] = Drug recovery in healthy human feces assessed as total radioactivity at 1500 mg, iv infusion for 1 hr as single dose after 120 to 336 hrs by HPLC method; assay type: ADME, organism-based; details: in vivo, in the assay text read “0 to 120 hrs” for “120 to 336 hrs”
In short: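 Feces were collected at 24-h intervals through 336 h after a 1500 mg [14C] i.v. 1-h infusion. Samples were homogenised with water and duplicate aliquots combusted for LSC. For profiling, 0–120 h pools were extracted twice with acetonitrile:methanol:water:formic acid, reconstituted, and analysed by radio-HPLC. Values were reported as % dose.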

[18] = Drug recovery in healthy human urine at 1500 mg, iv infusion for 1 hr as single dose after 336 hrs; assay type: ADME, organism-based; details: read-out: Drug recovery
[19] = Drug recovery in healthy human feces at 1500 mg, iv infusion for 1 hr as single dose after 144 hrs; assay type: ADME, organism-based; details: read-out: Drug recovery
[20] = Drug recovery in healthy human feces at 1500 mg, iv infusion for 1 hr as single dose after 216 hrs; assay type: ADME, organism-based; details: faeces, read-out: Drug recovery
[21] = Drug recovery in healthy human urine at 1500 mg, iv infusion for 1 hr as single dose after 120 to 336 hrs by HPLC method; assay type: ADME, organism-based; details: in the assay text read “0 to 120 hrs” for “120 to 336 hrs”, read-out: Drug recovery
In short: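 Urine pooled by weight per subject over 0–120 h; 120–336 h pools from all subjects combined into one composite. Centrifuged at ~21,000g, then supernatant profiled by HPLC (Atlantis T3, ammonium acetate pH 4.5/methanol, 30°C) with radiochemical detection plus MS identification. Results are % of dose, corrected for centrifugation recovery measured by triplicate LSC.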

[22] = Drug recovery in healthy human feces at 1500 mg, iv infusion for 1 hr as single dose after 168 hrs; assay type: ADME, organism-based; details: faeces, read-out: Drug recovery
[23] = Total drug recovery in healthy human at 1500 mg, iv infusion for 1 hr as single dose after 120 hrs; assay type: ADME, organism-based; details: in vivo, read-out: Drug recovery
[24] = test system: Plasma; test: Cmax in healthy human plasma assessed as radioactivity at 1500 mg, iv infusion for 1 hr as single dose; assay type: ADME, organism-based; set-up: dose 1500 mg, route intravenous; details: in vivo; in short: as §2
[25] = Drug metabolism in cynomolgus monkey kidney S9 fraction assessed as (S)-3-(3-(aminomethyl)-1-hydroxy-1,3-dihydrobenzo[c][1,2]oxaborol-7-yloxy)propanoicacid formation at 50 to 500 uM after 3 hrs by liquid scintillation counting in presence of NADPH regeneration system; assay type: ADME, Macaca fascicularis; details: s9, 3 h
[26] = Total drug recovery in healthy human at 1500 mg, iv infusion for 1 hr as single dose after 216 hrs; assay type: ADME, organism-based; details: in vivo, read-out: Drug recovery; in short: as §1

SMILES: Cl.N[14CH2][C@H]1OB(O)c2c(OCCCO)cccc21
- dose excreted at 48 h [1]: 1.3%
- Drug metabolism [2]: metabolite_not_detected
- dose excreted at 192 h [3]: 7.6%
- dose excreted at 24 h [4]: 0.1%
- Vdss [5]: 116 L
- dose excreted at 240 h [6]: 7.6%
- dose excreted at 192 h [7]: 87.4%
- dose excreted at 48 h [8]: 69.2%
- dose excreted at 240 h [9]: 88.8%
- Drug metabolism [10]: metabolite_not_detected
- dose excreted at 24 h [11]: 51.2%
- dose excreted at 48 h [12]: 70.5%
- dose excreted at 192 h [13]: 95%
- CL [14]: 7.7 L/h
- AUC [15]: 193 µg·h/mL
- AUCt [16]: 191 µg·h/mL
- Drug recovery [17]: 6%
- dose excreted at 336 h [18]: 90.5%
- dose excreted at 144 h [19]: 7.5%
- dose excreted at 216 h [20]: 7.6%
- dose excreted [21]: 28.9%
- dose excreted at 168 h [22]: 7.6%
- dose excreted at 120 h [23]: 90.7%
- Cmax [24]: 24300 ng/mL
- Drug metabolism [25]: metabolite_not_detected
- dose excreted at 216 h [26]: 95.8%

From ChEMBL document CHEMBL3526029, “Disposition and metabolism of GSK2251052 in humans: a novel boron-containing antibiotic” (Drug Metab Dispos, 2013)
